# Hits are enriched below; roughly 2.4% of the tested compounds scored in any of these assays.
# TAG inh: inhibitors of triacylglycerol accumulation; inhibition, % at 12.5 µM; hit rate 0.66% among 230,000; H9c2 cells, Nile Red lipid (TAG) fluorescence; cells loaded with 200 µM oleic acid; AID 651582;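 active = pattern-corrected inhibition of lipid staining of at least 50% with the nuclear-stain viability signal not falling by more than 50%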
# aDG glyco act: increases alpha dystroglycan glycosylation. activation, % at 10 µM. hit rate 0.22% among 360,000. AID 624168. Pro5-aDG cells, alpha-DG glycosylation AlphaScreen (IIH6); 0% Pro5, 100% B10-LARGE cell signal;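 active = activation of at least 8% versus controls, or a plate z-score of at least 8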;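 also: Pro5 are CHO cells carrying HIG-tagged alpha-DG that lacks glycosylation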
# NTR1 agonist: agonists of human neurotensin receptor NTR1 | activation, % at 20 µM | NTR1-U2OS beta-arrestin-GFP spot imaging, agonist mode | P30989 | hit rate 0.17% among 330,000;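 active = activation at or above 40% of the spot to cytoplasm intensity ratio, with at least 20 cells analyzed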
# Target sequence (P30989 whole entry, looked up): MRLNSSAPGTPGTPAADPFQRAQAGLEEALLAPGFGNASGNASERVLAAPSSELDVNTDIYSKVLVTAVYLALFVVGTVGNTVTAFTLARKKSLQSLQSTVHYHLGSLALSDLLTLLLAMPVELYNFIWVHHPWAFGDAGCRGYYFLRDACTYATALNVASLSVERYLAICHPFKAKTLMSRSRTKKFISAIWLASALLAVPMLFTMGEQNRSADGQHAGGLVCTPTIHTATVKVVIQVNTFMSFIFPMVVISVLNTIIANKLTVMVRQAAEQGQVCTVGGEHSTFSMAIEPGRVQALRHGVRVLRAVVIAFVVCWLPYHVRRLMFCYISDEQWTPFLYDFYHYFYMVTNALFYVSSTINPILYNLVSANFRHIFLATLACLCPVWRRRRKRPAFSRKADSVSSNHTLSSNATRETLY
# MC4R antag cAMP: blocks human MC4R cAMP signaling; P32245; MC4R-expressing cells, MTII-stimulated cAMP, LANCE TR-FRET; inhibition, % at 6.5 µM; hit rate 0.48% among 360,000;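 active = inhibition above its plate's cutoff, the mean of tested wells on that plate plus 3 SD, cut at about 29% in these data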
#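 Assay system: U2OS-MC4R stable cell line; Also added: Melanotan II; Technique: Eu-cAMP/anti-cAMP TR-FRET, emission 671 nm; Times: 30-min compound, 1-h challenge, 1-h detection, room temperature.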
# MC4R ag barr: agonists of human melanocortin 4 receptor (MC4R) beta-arrestin; U2OS MC4R beta-arrestin complementation, luminescence; percent of melanotan II response, DMSO zero; activation, % at 8.9 µM; hit rate 0.98% among 360,000;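 active = activation above a per-plate cutoff, the mean activation of sample wells on that plate plus 3 SD, cut at about 8% in these data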
# Tb MetRS inh: blocks T. brucei methionyl-tRNA synthetase activity; purified T. brucei MetRS, ATP depletion, Kinase-Glo luminescence; inhibition, % at 11.9 µM; hit rate 0.4% among 360,000; AID 624268;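 active = inhibition above a per-plate cutoff of the control wells' mean inhibition plus 3 SD, cut at about 5.5% in these data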
#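 Test system: purified T. brucei MetRS enzyme. Also added: ATP, methionine and E. coli bulk tRNA substrates. Compound: 11.9 µM single point. Schedule: 15 min enzyme-compound preincubation, 2 h reaction, 10 min detection, 25 °C. Signal: luciferase luminescence of residual ATP, Kinase-Glo. Evaluation: percent inhibition versus plate control medians. Controls: DMSO wells, low control.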
# TbMetRS confirm: confirmation of Trypanosoma brucei MetRS inhibitors; hit rate 93% among 1,400; T. brucei MetRS enzyme, luminescence (ATP depletion); shares compounds with Tb MetRS inh; inhibition, % at 11.9 µM; in the data active = inhibition above about 7%
# Jurkat tox: Jurkat T cell cytotoxicity for MetRS hits; shares compounds with Tb MetRS inh; Jurkat cells viability, ATP luminescence; inhibition, % at 8.3 µM; hit rate 12% among 1,400; AID 624413; in the data active = inhibition above about 15%
# Tb MetRS inh FP: T. brucei MetRS inhibition, orthogonal assay; inhibition, % at 11.9 µM; shares compounds with Tb MetRS inh; purified T. brucei MetRS, fluorescence polarization; hit rate 44% among 1,400; in the data active = inhibition above about 17%
# Numbers stand for hits; - = inactive; . = no result shown.
SMILES,TAG inh,aDG glyco act,NTR1 agonist,MC4R antag cAMP,MC4R ag barr,Tb MetRS inh,TbMetRS confirm,Jurkat tox,Tb MetRS inh FP
CCCCCCSc1ccc(-c2nc3ccc(Cl)cn3c2NC2CCCCC2)cc1,-,-,-,-,-,-,.,.,.
COc1ccc(NC(=O)NCCCCc2ccccc2)cc1,.,-,-,-,-,-,.,.,.
O=C(CN1C(=O)/C(=C2/SC(=S)N(CCS(=O)(=O)O)C2=O)c2ccccc21)Nc1cccc(C(F)(F)F)c1,-,-,-,-,-,42.1,13.8,-,-
CC1(C(=O)NS(=O)(=O)c2cccs2)CCN1C(=O)c1ccccc1 (configuration not stated),-,-,.,-,-,-,.,.,.
O=C(NC1CCCC1)C1C(c2ccc(C(F)(F)F)cc2)=Nc2ccccc2N1C(=O)c1cccc2ccccc12 (configuration not stated),.,-,.,.,.,-,.,.,.
COc1ccc2c(c1)c(/C=N/Nc1nc3ccccc3[nH]1)c(C)n2C,50.4,-,-,-,-,7.1,18.9,16.1,18.1
CCOc1cc(CNCCc2ccc(S(N)(=O)=O)cc2)cc(Cl)c1OCc1ccccc1,.,-,-,-,-,-,.,.,.
CC(C)(C)c1ccc(CC(=O)N2CCC2(C)C(=O)NCc2ccc3c(c2)OCO3)cc1 (configuration not stated),-,-,.,-,-,-,.,.,.
C=C1C[C@@H]2C[C@@H]2CN(S(=O)(=O)c2ccc(C)cc2)[C@@H]1COCc1ccccc1,.,-,.,.,.,-,.,.,.
Nc1nnc(CC(=O)N/N=C/c2ccc(-c3ccc(Cl)cc3Cl)o2)s1,-,-,-,-,-,11,-,-,-
O=C(NCc1cccc(Cl)c1)c1ccc2c(c1)SC1=NS(=O)(=O)CCN12,.,-,-,-,-,6.1,15,-,-
CCCCn1c(NC(=O)c2ccc(Br)o2)c(S(=O)(=O)c2ccccc2)c2nc3ccccc3nc21,.,-,-,-,-,6.0,11,-,-
C#Cc1ccc([C@H]2C=C(C(=O)NCc3nc4ccccc4[nH]3)O[C@@H](OCC)[C@@H]2CCCO)cc1,.,-,-,-,-,12.2,36.0,-,17.0
O=C(Nc1cccc(/C=C/c2ccccn2)c1)c1ccc(-n2cncn2)c([N+](=O)[O-])c1,-,-,-,-,-,23,62,22,55
Nc1nc(Cl)cc(=O)n1Cc1ccc(Cl)cc1,-,-,-,-,-,9.4,18,-,-
Cc1ccccc1-c1csc(C(O)c2ccccc2)n1 (configuration not stated),-,-,.,-,-,-,.,.,.
CCCCn1c(NS(=O)(=O)c2ccccc2)c(S(=O)(=O)c2ccc(C)cc2)c2nc3ccccc3nc21,.,-,.,-,-,16,12,-,-
CCCCNc1nc2ccccc2[nH]1,-,-,-,-,-,8.0,14.4,-,-
Cc1ccc2[nH]c3c(NCCCN4CCCC4=O)ncnc3c2c1,-,-,-,-,-,21,36,-,25
CC(C)c1ccc(/C=C(\c2nc3ccccc3[nH]2)S(=O)(=O)c2ccccc2)cc1,.,-,-,-,-,-,.,.,.
Cc1nc2ccccn2c1-c1csc(Nc2cccc(O)c2)n1,-,-,.,-,-,-,.,.,.
O=C(COn1nnc2ccc(Cl)cc21)Nc1ccc(F)cc1,-,-,-,-,-,-,.,.,.
S=c1nc(-c2sccc2OCc2ccc(Cl)cc2Cl)[nH][nH]1,-,-,-,-,-,8.6,12.5,-,-
CSCCNC(=O)C1(C)CCN1C(=O)c1ccc(C(C)(C)C)cc1 (configuration not stated),-,-,.,-,-,-,.,.,.
O=C(Nn1c(O)c(C=C2N=c3ccccc3=N2)sc1=S)c1ccc(Cl)cc1,.,-,-,-,-,6.4,21,-,30
C/C=C/c1cccc(-c2nc(C(=O)NC3Cc4ccccc4C3)cc3c2[C@@H](CCO)N(C(C)=O)C3)c1,.,-,.,.,.,-,.,.,.
CC(=O)Nc1ccccc1NC(=O)c1ccccc1-c1ccccc1,.,-,-,-,-,46,-,-,-
Cc1ccc(NC(=O)c2cc(-n3cnnc3)ccc2Cl)cc1,.,-,-,-,-,-,.,.,.
O=C(Nc1ccc(F)c(F)c1)c1ccc(-n2cncn2)c([N+](=O)[O-])c1,-,-,-,-,-,37,58,-,29
Cc1ccc(NC(=O)NCCCc2ccccc2)cc1,.,-,-,-,-,-,.,.,.

# Assay outcomes from PubChem BioAssay.
